Test results from paper PMC6421850 (The Journal of organic chemistry, 2018).
Read-outs that look alike come from different tables or passages of the source.

Key:
[1] = system: MCF-7 (estrogen receptor-positive and HER2-negative breast cancer); experiment: Antiproliferative activity, SRB assay, MCF-7; assay type: cell-based, human
[2] = system: MDA-MB-231 (triple-negative breast cancer); experiment: Antiproliferative activity, SRB assay, MDA-MB-231; assay type: cell-based, human
[3] = system: KB-VIN (P-gp-overexpressing MDR subline of KB); experiment: Antiproliferative activity, SRB assay, KB-VIN; details: read-out: IC50 KB-VIN, 50% reduction relative to untreated cells
A549 (lung carcinoma) = experiment: Antiproliferative activity, SRB assay, A549; assay type: cell-based, human
[4] = system: KB (epidermoid carcinoma of the nasopharynx); experiment: Antiproliferative activity, SRB assay, KB; assay type: cell-based, human; details: read-out: IC50 KB
[5] = system: KB-VIN (P-gp-overexpressing MDR subline of KB)
MDA-MB-231 cells [6] = experiment: Cell cycle analysis by flow cytometry; assay type: cell-based, human; details: MDA-MB-231, 24 h; for accumulation of sub-G1 cells: dose-dependent; for effect on cell cycle progression: flow cytometry, PI staining; for propidium iodide (PI) signals: higher concentrations
Summary of the method: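 MDA-MB-231 cells were exposed to test compound for 24 h at the indicated concentrations, with DMSO as vehicle control. DNA content was stained with propidium iodide/RNase. Cell-cycle distribution, including the sub-G1 fraction, was read by flow cytometry.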

MDA-MB-231 cells [7] = experiment: Immunocytochemistry; assay type: cell-based, human; details: MDA-MB-231, 24 h
Summary of the method: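 MDA-MB-231 cells were seeded on chamber slides 24 h before a 24 h exposure, with 0.1% DMSO as control. Cells were fixed in 4% paraformaldehyde/PBS and permeabilised with 0.5% Triton X-100. They were probed with mouse anti-α-tubulin, then FITC anti-mouse IgG, with DAPI for nuclei. Confocal projections used 12–18 sections at 0.6–1 μm intervals. Each concentration was repeated at least twice.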

[8] = system: all tested human tumor cell lines, including MDR subline; experiment: Antiproliferative activity, all tested human tumor cell lines; assay type: cell-based; details: read-out: IC50 values against all tested human tumor cell lines
[9] = system: horse's blood (red blood cells); experiment: In vitro hemolytic assay; assay type: cell-based; details: up to 500 μM
[10] = read-out: IC50 MCF-7, SRB assay, 50% reduction relative to untreated cells
[11] = read-out: IC50 MDA-MB-231, SRB assay, 50% reduction relative to untreated cells
[12] = read-out: IC50 A549, SRB assay, 50% reduction relative to untreated cells
[13] = SRB assay, 50% reduction relative to untreated cells
[14] = Homo sapiens, MCF7, read-out: IC50 MCF-7
[15] = Homo sapiens, MDA-MB-231, read-out: IC50 MDA-MB-231
[16] = Homo sapiens, A549, read-out: IC50 A549

C=CC(=C)CC[C@]1(C)[C@H](C)C[C@H](OC(=O)CCCCC)[C@@]23C(=C[C@H](O)C[C@@H]12)[C@@H](OC(C)=O)O[C@H]3OC(C)=O [Compound 14, (2R,5S,6S,8R,−9R,10S,18R,19S)-18,19-di-O-acetyl-18,19-epoxy-2-hydroxy-6-hexanoyloxycleroda-3,13(16),14-triene]
IC50 [1, 10]: 5190 nM | IC50 [2, 11]: 4730 nM | IC50 [3]: 4880 nM | IC50 (A549 (lung carcinoma); [12]): 4760 nM | IC50 [4, 13]: 4740 nM

C=CC(=C)CC[C@]1(C)[C@H](C)C[C@H](OC)[C@@]23C(=C[C@H](OC(=O)C(C)C)C[C@@H]12)[C@@H](OC(C)=O)O[C@H]3OC(C)=O [Compound 3, (2R,5S,6S,8R,9R,10S,18R,19S)-18,19-di-O-acetyl-18,19-epoxy-6-methoxy-2-isobutanoyloxycleroda-3,13(16),14-triene]
IC50 [1, 10]: 500 nM | IC50 [2, 11]: 490 nM | IC50 [5]: 490 nM | IC50 (A549 (lung carcinoma); [12]): 470 nM | IC50 [4, 13]: 450 nM | accumulation of sub-G1 cells (MDA-MB-231 cells [6]): significant accumulations of sub-G1 cells | effect on cell cycle progression (MDA-MB-231 cells [6]): no effect on cell cycle progression | cell morphology (microtubules, chromatin) (MDA-MB-231 cells [7]; 1.5 μM (3-fold IC50)): normal morphology with intact nuclei and a clear microtubule network | cell morphology (microtubules, chromatin) (MDA-MB-231 cells [7]; 4.9 μM (10-fold IC50)): fragmented and dispersed chromatin (arrowhead) with an apoptotic microtubule array | induction of apoptosis (MDA-MB-231 cells [7]; 1.5 and 4.9 μM): induced apoptosis in a dose-dependent manner

C=CC(=C)CC[C@]1(C)[C@H](C)C[C@H](OC(=O)CCCCCCCCC)[C@@]23C(=C[C@H](OC(C)=O)C[C@@H]12)[C@@H](OC(C)=O)O[C@H]3OC(C)=O [Compound 9, (2R,5S,6S,8R,9R,10S,18R,19S)-2,18,19-tri-O-acetyl-18,19-epoxy-6-decanoyloxycleroda-cleroda-3,13(16),14-triene]
IC50 [1, 10]: 31700 nM | IC50 [2, 11]: 20500 nM | IC50 [3]: 39200 nM | IC50 (A549 (lung carcinoma); [12]): 40200 nM | IC50 [4, 13]: 19800 nM

C=CC(=C)CC[C@]1(C)[C@H](C)C[C@H](OC)[C@@]23C(=C[C@H](OC(=O)CC)C[C@@H]12)[C@@H](OC(C)=O)O[C@H]3OC(C)=O [Compound 4, (2R,5S,6S,8R,9R,10S,18R,−19S)-18,19-di-O-acetyl-18,19-epoxy-6-methoxy-2-propionyloxy-cleroda-3,13(16),14-triene]
IC50 [1, 10]: 4940 nM | IC50 [2, 11]: 4950 nM | IC50 [3]: 4920 nM | IC50 (A549 (lung carcinoma); [12]): 4600 nM | IC50 [4, 13]: 5190 nM

C=CC(=C)CCC1(C)C(C)CC(O)C23C(=CC(OC(=O)C(C)CC)CC12)C(OC(C)=O)OC3OC(C)=O (stereo not drawn) [Compound 17, 18,19-di-O-acetyl-18,19-epoxy-6-hydroxy-2-(2′-methylbutanoyloxy)cleroda-3,13-(16),14-triene]
IC50 [1, 10]: 890 nM | IC50 [2, 11]: 540 nM | IC50 [3]: 4070 nM | IC50 (A549 (lung carcinoma); [12]): 4150 nM | IC50 [4, 13]: 730 nM | accumulation of sub-G1 cells (MDA-MB-231 cells [6]): significant accumulations of sub-G1 cells | effect on cell cycle progression (MDA-MB-231 cells [6]): no effect on cell cycle progression | propidium iodide (PI) signals (MDA-MB-231 cells [6]): decreased unusually and dramatically in all cells

caseamembrin S [Compound 16]
IC50 [1, 10]: 660 nM | IC50 [2, 11]: 450 nM | IC50 [3]: 900 nM | IC50 (A549 (lung carcinoma); [12]): 580 nM | IC50 [4, 13]: 530 nM | accumulation of sub-G1 cells (MDA-MB-231 cells [6]): significant accumulations of sub-G1 cells | effect on cell cycle progression (MDA-MB-231 cells [6]): no effect on cell cycle progression | propidium iodide (PI) signals (MDA-MB-231 cells [6]): decreased unusually and dramatically in all cells

C=CC(=C)CC[C@]1(C)[C@H]2C[C@@H](OC(=O)C(C)CC)C=C3[C@H](OC(C)=O)O[C@H](OC(C)=O)[C@@]32[C@H](O)C[C@@H]1C (stereo partly drawn) [Compound 18, caseamembrin E]
IC50 [1, 14]: 550 nM | IC50 [2, 15]: 400 nM | IC50 (A549 (lung carcinoma); [16]): 530 nM | IC50 ([4]; Homo sapiens): 430 nM | IC50 [8]: 400 to 1000 nM

CC(=O)O[C@H]1C(=O)[C@@]2(C)[C@H]([C@H](OC(=O)c3ccccc3)[C@]3(O)C[C@H](OC(=O)[C@H](O)[C@@H](NC(=O)c4ccccc4)c4ccccc4)C(C)=C1C3(C)C)[C@]1(OC(C)=O)CO[C@@H]1C[C@@H]2O [Paclitaxel, reference compound]
IC50 [1, 14]: 12.1 nM | IC50 [2, 15]: 8.36 nM | IC50 (A549 (lung carcinoma); [16]): 6.53 nM | IC50 ([4]; Homo sapiens): 7.07 nM

C=CC(=C)CCC1(C)C(C)CC(O)C23C(=CC(OC(=O)/C=C/C=C/CCCCC)CC12)C(OC(C)=O)OC3OC(C)=O (stereo not drawn) [Compound 19, corymbulosin A]
hemolytic activity (in words) [9]: most potent activity but only at the unusually high concentration of 500 μM | IC50 [1, 10]: 440 nM | IC50 [2, 11]: 430 nM | IC50 [3]: 450 nM | IC50 (A549 (lung carcinoma); [12]): 450 nM | IC50 [4, 13]: 420 nM | accumulation of sub-G1 cells (MDA-MB-231 cells [6]): except with compound 19 | effect on cell cycle progression (MDA-MB-231 cells [6]): no effect on cell cycle progression

C=CC(=C)CC[C@]1(C)[C@H](C)C[C@H](OC)[C@@]23C(=C[C@H](OC(=O)[C@@H](C)CC)C[C@@H]12)[C@@H](OC(C)=O)O[C@H]3OC(C)=O [Compound 6, (2R,5S,6S,−8R,9R,10S,18R,19S)-18,19-di-O-acetyl-18,19-epoxy-6-methoxy-2-(2′-methylbutanoyloxy)-cleroda-3,13(16),14-triene]
IC50 [1, 10]: 5820 nM | IC50 [2, 11]: 4900 nM | IC50 [3]: 5190 nM | IC50 (A549 (lung carcinoma); [12]): 5040 nM | IC50 [4, 13]: 5230 nM
